Source: ChEMBL document CHEMBL2029273, “Structure-based design of potent and ligand-efficient inhibitors of CTX-M class A β-lactamase” (J Med Chem, 2012)
Values after ≈ are worked out from the molar mass of the structure shown. Active and inactive are the calls of the source. No cut-off for these calls is given here.

How the values were obtained:
[1] = Inhibition of beta-lactamase CTX-M using nitrocefin as substrate
Escherichia coli [2] = assay: Antibacterial activity against Escherichia coli expressing CTX-M-14 beta-lactamase assessed as potentiation of cefotaxime MIC; format: functional
Summary of the method: (§1)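 Combination MIC per CLSI in Mueller-Hinton medium against clinical E. coli isolates carrying the named CTX-M enzyme. Inhibitor in DMSO (below 10%) was paired with cefotaxime at a 1:1 β-lactam:inhibitor ratio. Values are the average of three independent experiments.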

Escherichia coli [3] = assay: Antibacterial activity against Escherichia coli expressing CTX-M-14 beta-lactamase; format: functional
Summary of the method: (§2)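 MIC per CLSI broth dilution in Mueller-Hinton medium. Compound dissolved in DMSO and diluted in medium, DMSO kept below 10%. Tested alone against clinical E. coli isolates carrying the named CTX-M enzyme. Values are the average of three independent experiments.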

Escherichia coli [4] = assay: Antibacterial activity against Escherichia coli expressing CTX-M-9 beta-lactamase assessed as potentiation of cefotaxime MIC; format: functional; summary of the method: as §1
Escherichia coli [5] = assay: Antibacterial activity against Escherichia coli expressing CTX-M-9 beta-lactamase assessed as inhibition zone at 15 to 30 ug by disk diffusion assay; format: functional, organism-based
Summary of the method: (§3)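 Disk diffusion: bacteria suspended in sterile water to 0.5 McFarland, diluted a further 10-fold and spread on Mueller-Hinton agar. Plates dried 10 min before disks were applied: cefotaxime 30 μg, inhibitor 30 μg, cefotaxime:inhibitor 30:15 or 30:30 μg, or solvent.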

Escherichia coli [6] = assay: Antibacterial activity against Escherichia coli expressing CTX-M-9 beta-lactamase; format: functional; summary of the method: as §2
Escherichia coli [7] = assay: Antibacterial activity against Escherichia coli expressing CTX-M-9 beta-lactamase assessed as increase of cefotaxime inhibition zone at 15 to 30 ug by disk diffusion assay; format: functional, organism-based; summary of the method: as §3

SMILES	Ki ([1]; read-out: Ki) [µM]	also measured
O=C(Nc1cccc(-c2nnn[nH]2)c1)c1cccc2[nH]ccc12	6.6	–
N#Cc1ccc(C(=O)Nc2cccc(-c3nn[nH]n3)c2)cc1	–	Ki [1]: Not Active
N#Cc1cc(Br)cc(C(=O)Nc2cccc(-c3nnn[nH]3)c2)c1	34.1	–
O=C(Nc1cccc(-c2nnn[nH]2)c1)c1cc(O)cc(C(F)(F)F)c1	0.63	–
O=C(Nc1cccc(-c2nnn[nH]2)c1)c1cc(C(F)(F)F)cc2[nH]cnc12	0.089	fold change (FC) (Escherichia coli [2]): 64; MIC (Escherichia coli [3]): ≥ 64 µg/mL; fold change (FC) (Escherichia coli [4]): 64; inhibition zone (IZ) (Escherichia coli [5]): inactive; MIC (Escherichia coli [6]): ≥ 64 µg/mL; inhibition zone (IZ) (Escherichia coli [7]): Dose-dependent effect
O=C(Nc1cccc(-c2nnn[nH]2)c1)c1cc(F)cc2[nH]cnc12	2.7	–
O=C(Nc1cccc(-c2nnn[nH]2)c1)c1cccc(Cl)c1	6.2	–
COC(=O)c1cccc(C(=O)Nc2cccc(-c3nnn[nH]3)c2)c1	6.9	–
Nc1cc(C(=O)Nc2cccc(-c3nnn[nH]3)c2)cc(C(F)(F)F)c1	1	–
CO/N=C(\C(=O)N[C@@H]1C(=O)N2C(C(=O)O)=C(COC(C)=O)CS[C@H]12)c1csc(N)n1 [CEFOTAXIME]	–	MIC (Escherichia coli [3]): 32 µg/mL (≈ 70.3 µM); MIC (Escherichia coli [6]): 64 µg/mL (≈ 141 µM)
O=C(Nc1cccc(-c2nnn[nH]2)c1)c1ccc2[nH]ccc2c1	1.9	–
CC(=O)c1cccc(C(=O)Nc2cccc(-c3nnn[nH]3)c2)c1	10.2	–
O=C(Nc1cccc(-c2nnn[nH]2)c1)c1cccc([N+](=O)[O-])c1	3.8	–
O=C(Nc1cccc(-c2nnn[nH]2)c1)c1cc(O)cc(Br)c1	0.57	–
O=C(Nc1cccc(-c2nnn[nH]2)c1)c1cccc(C2CC2)c1	3.1	–
N#Cc1cccc(C(=O)Nc2cccc(-c3nnn[nH]3)c2)c1	7.2	–
COc1cccc(C(=O)Nc2cccc(-c3nnn[nH]3)c2)c1	17.1	–
Cc1cccc(C(=O)Nc2cccc(-c3nnn[nH]3)c2)c1	4.5	–
